The target in one experiment is T1, Interstitial collagenase (Homo sapiens, UniProt P03956).
T1 sequence (P03956 whole entry): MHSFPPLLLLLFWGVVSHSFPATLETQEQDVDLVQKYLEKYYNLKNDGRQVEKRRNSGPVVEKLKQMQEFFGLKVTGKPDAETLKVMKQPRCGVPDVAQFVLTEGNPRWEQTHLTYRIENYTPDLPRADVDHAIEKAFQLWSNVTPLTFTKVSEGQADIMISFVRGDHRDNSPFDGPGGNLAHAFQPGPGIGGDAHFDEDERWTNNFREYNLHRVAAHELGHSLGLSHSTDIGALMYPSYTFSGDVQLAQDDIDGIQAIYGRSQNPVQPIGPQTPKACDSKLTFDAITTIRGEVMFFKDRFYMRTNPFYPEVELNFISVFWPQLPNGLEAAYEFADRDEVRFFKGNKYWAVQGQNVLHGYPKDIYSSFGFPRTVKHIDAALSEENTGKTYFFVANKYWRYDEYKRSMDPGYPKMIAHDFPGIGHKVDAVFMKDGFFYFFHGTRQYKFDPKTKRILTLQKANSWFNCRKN
As to the kind of experiment: Activity against Matrix metalloprotease-1 (MMP-1).

The target of a further experiment is Stromelysin-1 (Homo sapiens, UniProt P08254). As to the kind of experiment: Activity against Matrix metalloprotease-3 (MMP-3). Summed up:
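MMP-3 purified from human fibroblast culture medium, used at 0.3 U/mL. Substrate was radiolabeled proteoglycan entrapped in polyacrylamide particles (3.5 mg dry beads). IC50 values read from dose-dependent inhibition curves.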

The target of experiment [1] is Matrix metalloproteinase-14 (Homo sapiens, UniProt P50281). Description: Activity against deletion mutant of MT1-MMP lacking the transmembrane domain (deltaMT1).
For experiment [2], the target named is 72 kDa type IV collagenase (Homo sapiens, UniProt P08253). Description: Activity against Matrix metalloprotease-2 (MMP-2).
Chain of 72 kDa type IV collagenase (P08253 whole entry): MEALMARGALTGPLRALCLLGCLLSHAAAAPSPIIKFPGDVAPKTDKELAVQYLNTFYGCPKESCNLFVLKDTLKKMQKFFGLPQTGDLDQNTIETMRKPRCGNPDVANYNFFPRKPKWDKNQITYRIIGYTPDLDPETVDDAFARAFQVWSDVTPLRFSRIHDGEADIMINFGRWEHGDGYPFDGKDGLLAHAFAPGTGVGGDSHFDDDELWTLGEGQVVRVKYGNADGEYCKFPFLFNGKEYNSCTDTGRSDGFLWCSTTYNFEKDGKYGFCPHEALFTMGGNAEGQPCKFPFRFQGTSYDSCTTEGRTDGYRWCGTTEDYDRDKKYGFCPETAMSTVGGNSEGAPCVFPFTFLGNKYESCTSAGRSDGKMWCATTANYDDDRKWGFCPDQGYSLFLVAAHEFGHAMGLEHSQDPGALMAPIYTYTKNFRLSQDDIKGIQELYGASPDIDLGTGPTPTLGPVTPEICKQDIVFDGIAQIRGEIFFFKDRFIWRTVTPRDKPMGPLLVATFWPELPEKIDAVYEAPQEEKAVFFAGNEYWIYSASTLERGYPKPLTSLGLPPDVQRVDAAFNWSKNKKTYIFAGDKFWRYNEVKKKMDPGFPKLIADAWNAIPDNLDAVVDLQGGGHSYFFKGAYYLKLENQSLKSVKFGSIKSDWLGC
Experiment [3] concerns the target Matrix metalloproteinase-9 (Homo sapiens, UniProt P14780). Description: Activity against Matrix metalloprotease-9 (MMP-9).

pIC50: −log10 of the molar value.

A word on the pIC50: it is the IC50 on a negative log10 scale, so that one unit is a factor of ten.

Chain of Matrix metalloproteinase-9 (P14780 whole entry): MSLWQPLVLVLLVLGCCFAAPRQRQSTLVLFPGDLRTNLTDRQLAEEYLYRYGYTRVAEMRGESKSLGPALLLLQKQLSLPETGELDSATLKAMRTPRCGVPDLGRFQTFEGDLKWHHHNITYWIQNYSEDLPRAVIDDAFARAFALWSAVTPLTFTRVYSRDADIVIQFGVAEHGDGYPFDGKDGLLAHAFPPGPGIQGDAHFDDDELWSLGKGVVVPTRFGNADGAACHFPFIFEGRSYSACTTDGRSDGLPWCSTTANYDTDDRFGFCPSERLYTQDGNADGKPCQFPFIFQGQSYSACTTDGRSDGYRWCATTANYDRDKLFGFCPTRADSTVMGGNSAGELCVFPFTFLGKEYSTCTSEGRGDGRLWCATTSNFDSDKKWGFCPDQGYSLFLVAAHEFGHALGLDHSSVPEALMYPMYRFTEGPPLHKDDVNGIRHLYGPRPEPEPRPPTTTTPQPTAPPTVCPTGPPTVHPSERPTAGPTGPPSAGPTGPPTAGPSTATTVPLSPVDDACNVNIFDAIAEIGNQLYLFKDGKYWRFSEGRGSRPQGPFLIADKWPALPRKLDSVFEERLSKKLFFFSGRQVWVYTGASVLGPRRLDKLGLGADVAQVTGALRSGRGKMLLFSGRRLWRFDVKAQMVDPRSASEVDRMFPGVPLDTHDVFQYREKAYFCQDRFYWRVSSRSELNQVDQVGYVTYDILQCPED
Chain of Stromelysin-1 (P08254 whole entry): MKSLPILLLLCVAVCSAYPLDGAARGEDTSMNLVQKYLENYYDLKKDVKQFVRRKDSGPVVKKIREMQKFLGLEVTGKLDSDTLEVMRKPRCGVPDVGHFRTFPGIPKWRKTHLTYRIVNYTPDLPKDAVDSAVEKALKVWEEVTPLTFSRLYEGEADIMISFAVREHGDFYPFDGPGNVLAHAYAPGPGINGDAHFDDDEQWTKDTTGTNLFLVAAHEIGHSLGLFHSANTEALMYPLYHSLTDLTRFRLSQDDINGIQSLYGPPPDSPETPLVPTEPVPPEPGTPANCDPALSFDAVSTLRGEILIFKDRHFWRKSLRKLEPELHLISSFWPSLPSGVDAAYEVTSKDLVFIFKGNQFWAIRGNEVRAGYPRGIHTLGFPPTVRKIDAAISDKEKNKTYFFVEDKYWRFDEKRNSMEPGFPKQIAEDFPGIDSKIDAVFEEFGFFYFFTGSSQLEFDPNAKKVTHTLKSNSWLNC

In the case of `CNC(=O)[C@@H](NC(=O)[C@H](CCCc1ccccc1)CC(=O)NO)c1ccccc1`, the pIC50 at Interstitial collagenase is 7.05; on Stromelysin-1, 8.02; in experiment [1], 8.07; in experiment [2], 8.49; in experiment [3], 8.48.
In the same order, the values of `CNC(=O)[C@@H](NC(=O)[C@H](CC(C)C)[C@H](C)C(=O)NO)c1ccccc1` are 8.52, 8.72, 7.25, 8.12 and 8.41.
As to `CNC(=O)[C@@H](NC(=O)[C@@H](CC(=O)NO)CC(C)C)C(C)(C)C` [RO-319790], the pIC50 was 8.52 against Interstitial collagenase, 8.72 in experiment [1], 8.13 in experiment [2] and 7.92 in experiment [3].
As to `CCCCCCCCC[C@H](CC(=O)NO)C(=O)N[C@H](C(=O)NC)c1ccccc1`, the negative logarithm of the IC50 (pIC50) against Interstitial collagenase is 7.05; against Stromelysin-1, 7.00; in experiment [1], 7.75; in experiment [2], 8.80; in experiment [3], 9.70.
As to `CNC(=O)[C@H](Cc1ccccc1)NC(=O)[C@H](CC(C)C)[C@H](CSc1cccs1)C(=O)NO` [BATIMASTAT], the pIC50 in experiment [1] was 8.52; in experiment [3] it was 9.70.
As for `CNC(=O)[C@@H](NC(=O)[C@@H](CC(=O)NO)CC(C)C)C1CCCCC1`, the pIC50 against Interstitial collagenase is 8.27; on Stromelysin-1, 8.64; in experiment [1], 8.64; in experiment [2], 8.08; in experiment [3] it was 8.30.
For the compound `CNC(=O)[C@@H](NC(=O)[C@H](CC(C)C)[C@H](CN1CCOCC1)C(=O)NO)c1ccccc1`, the pIC50 against Interstitial collagenase was 8.46; against Stromelysin-1, 7.21; in experiment [1], 7.14; in experiment [3] it was 7.35.
For the compound `CNC(=O)[C@@H](NC(=O)C(CC(C)C)C(O)C(=O)NO)C(C)(C)C` (single isomer, unassigned), the pIC50 in experiment [1] was 8.74.
For `CNC(=O)[C@@H](NC(=O)[C@H](CC(C)C)[C@H](C)C(=O)NO)C1CCCCC1`, the pIC50 against Interstitial collagenase is 8.54; in experiment [1], 7.89; in experiment [3], 9.05.
As to `CNC(=O)[C@@H](NC(=O)[C@@H](CC(=O)NO)CC(C)C)c1ccccc1`, the pIC50 at Interstitial collagenase was 7.82; against Stromelysin-1, 8.36; in experiment [1], 7.71; in experiment [2], 7.37; in experiment [3], 7.85.
As to `CNC(=O)[C@@H](NC(=O)[C@H](CCCc1ccccc1)CC(=O)NO)C(C)(C)C`, the pIC50 is 8.72 in experiment [1] and 8.89 in experiment [3].
As for `CNC(=O)[C@H](Cc1c[nH]c2ccccc12)NC(=O)[C@@H](CC(=O)NO)CC(C)C` [ILOMASTAT], the pIC50 at Stromelysin-1 is 8.72; in experiment [1], 7.87.
For the compound `CNC(=O)[C@@H](NC(=O)[C@H](CCc1ccccc1)CC(=O)NO)c1ccccc1`, the pIC50 against Interstitial collagenase was 7.04; at Stromelysin-1 it was 7.77; in experiment [1], 6.98; in experiment [2] it was 7.33; in experiment [3] it was 7.96.
On to `CNC(=O)[C@@H](NC(=O)[C@H](CCCc1ccccc1)CC(=O)NO)C(C)C`, for which the pIC50 was 7.03 at Interstitial collagenase, 8.60 in experiment [1] and 8.55 in experiment [3].
`CNC(=O)[C@H](Cc1cccc2c1CCCC2)NC(=O)[C@H](CC(C)C)[C@H](C)C(=O)NO`: the pIC50 was 9.52 at Interstitial collagenase; 9.22 at Stromelysin-1; 8.68 in experiment [1]; 9.52 in experiment [2]; 9.52 in experiment [3].

(Values after ChEMBL document CHEMBL1131323, “Inhibition of membrane-type 1 matrix metalloproteinase by hydroxamate inhibitors: an examination of the subsite pocket” (J Med Chem, 1998).)
